Assay results from different studies.
Protocols differ between the studies behind these lines.
Target: Serine/threonine-protein kinase N1 (PKN1, Homo sapiens, UniProt Q16512)

Structure (SMILES) | test | setting | remaining binding [%]
CCc1ccccc1C(=O)Nc1n[nH]c2c(C)c(F)c(C3C(C#N)=C(C)N(C)C(C)=C3C#N)cc12 | cell-free assay, competition with immobilised ligand | 1 µM | 100
COc1ncc2cc3ccccc3nc2c1C#N | cell-free assay, competition with immobilised ligand | 5 µM | 100
C=CC(=O)N1CCC(C(=O)NCC(=O)N2CCN(c3nc(-c4cnc(N)nc4C(F)F)nc(N4CCOCC4)n3)CC2)CC1 | binding, competition with immobilised ligand | 1 µM | 83
N[C@@H]1CCN(c2nccc(-c3cnn4ncccc34)n2)C1 | binding | 1 µM | 93
CNC(=O)[C@@H]1CC[C@@H](n2c(-c3ccc4cnccc4c3)nc3ccc(C(=O)NCc4cccc(C(N)=O)c4)cc32)C1 | binding, competition with immobilised ligand | 1 µM | 92
O=C(c1ccc(Nc2ncc(Cl)c(-c3cc4ccccc4s3)n2)cc1)N1CCC(N2CCCC2)CC1 | binding, competition with immobilised ligand | 1 µM | 3.4
Cc1cnn2ncc(-c3ccnc(N(C)C)n3)c2c1 | binding | 1 µM | 99
COc1ccc2cc(OCC3(C(=O)O)CN(C(=O)c4ccc(F)cc4)C3)ccc2c1 | cell-free assay, competition with immobilised ligand | 1 µM | 100
COc1cnc(Nc2cccc(S(N)(=O)=O)c2)nc1N1CCN(c2ccccc2)CC1 | binding, competition with immobilised ligand | 1 µM | 82
COc1ccc2c(c1)O[C@@H](c1ccc(OC)c(OC)c1)C[C@H]2NC(=O)C1(c2ccc3c(c2)OC(F)(F)O3)CC1 | cell-free assay, competition with immobilised ligand | 1 µM | 96
FC(F)(F)Oc1cccc(-c2cnc3ccc(-c4ccncc4)nn23)c1 | cell-free assay, competition with immobilised ligand | 5 µM | 67
CN(C)c1ncnc(-c2ccc3nc(Nc4cc(CN5CCN(C(=O)CC(F)(F)F)CC5)ccn4)[nH]c3c2)c1Cl | cell-free assay, competition with immobilised ligand | 1 µM | 100
O=C(NCCCN1CCOCC1)c1ccc(Nc2nccc(-c3cc4ccccc4s3)n2)cc1 | binding, competition with immobilised ligand | 1 µM | 37
CN(C)c1nccc(-c2cnc3ncccn23)n1 | binding | 1 µM | 100
O=C(NCCCN1CCOCC1)c1ccc(Nc2ncc(Cl)c(-c3ccc(Cl)s3)n2)cc1 | binding, competition with immobilised ligand | 1 µM | 39
CNC(=O)Nc1ccc2c(c1)[C@@]1(CC2)OC(=O)N(CC(=O)N(Cc2ccc(F)cc2)[C@@H](C)C(F)(F)F)C1=O | cell-free assay, competition with immobilised ligand | 1 µM | 98
CN(c1nccc(-c2cnn3ncccc23)n1)C1CC1 | binding | 1 µM | 100
CCOCCn1cc(C(=O)Nc2ccc(-n3nc(-c4cccnc4)cc3C(F)(F)F)cn2)ccc1=O | cell-free assay, competition with immobilised ligand | 1 µM | 76
COc1ccnn2ncc(-c3ccnc(N(C)C)n3)c12 | binding | 1 µM | 74
O=C(Nc1c[nH]nc1C(=O)NC1CCNCC1)c1cc(F)cc(F)c1 | binding, competition with immobilised ligand | 1 µM | 100
C[C@@H]1CCN(c2nccc(-c3cnn4ncccc34)n2)C1 | binding | 1 µM | 84
CCN1CCN(Cc2ccc(C(=O)Nc3ccc(C)c(Oc4ccc5c(c4)CC(=O)N5)c3)cc2C(F)(F)F)CC1 | binding, competition with immobilised ligand | 1 µM | 100
